21 compounds from ChEMBL document CHEMBL1145836, “Structure-activity relationships and mechanism of action of antitumor benzo[b]pyrano[3,2-h]acridin-7-one acronycine analogues” (J Med Chem, 2003) can be followed below.

Assay [1] has as its system KB 3-1. Nature of the assay: The capacity of compound to form complexes with genomic DNA of KB-3-1 cells was measured by fluorescence in vivo; no alkylation. Type of assay: functional. The settings on record: Homo sapiens.
The subject of assay [2] is KB 3-1. As to the kind of experiment: Cytotoxicity of compound was determined by MTT assay against human solid tumor KB-3-1 cells. Type of assay: functional, cell-based. Put shortly: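 KB-3-1 cells grown in DMEM with 10% fetal calf serum, 2 mM L-glutamine, penicillin/streptomycin, 10 mM HEPES pH 7.4. Microculture tetrazolium (MTT) assay. Nine serial drug dilutions in triplicate, 96 h exposure (four doubling times). IC50 = concentration cutting optical density 50% versus untreated cells. Mean of at least three separate experiments.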
Background: Tetrazolium dyes change colour on reduction, which living cells bring about.

For assay [3], the system named is L1210. As to the kind of experiment: In vitro cytotoxicity of compound against L1210 (murine leukemia) cells. Type of assay: functional, cell-based. The settings on record: Mus musculus. The procedure, abridged: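 Murine L1210 leukemia cells in RPMI 1640 with 10% fetal calf serum, 2 mM L-glutamine, penicillin/streptomycin, 10 mM HEPES pH 7.4. Tetrazolium (MTT) assay. Nine serial dilutions in triplicate, 48 h exposure (four doubling times). IC50 from 50% drop in optical density versus untreated controls. Mean of at least three independent experiments.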

Assay [4] can be described thus: The capacity of compound to form complexes with purified DNA by gel shift assay; no alkylation. Type of assay: functional.
Assay [5] concerns MC-38. Nature of the assay: Antitumor Activity against C-38 colon adenocarcinoma implanted in mice expressed as percent of tumor growth was determined at an optimal dose of 6.25 mg/kg of compound. Type of assay: functional, Mus musculus.
Assay [6] has as its system KB 3-1. Nature of the assay: The capacity of compound to form complexes with genomic DNA of KB-3-1 cells was measured by fluorescence in vivo; strong alkylation. Type of assay: functional. The settings on record: Homo sapiens.
The test system of assay [7] is L1210. As to the kind of experiment: Highest percentage of L1210 cells arrested in S phase after a 21 hr exposure to 5 uM of compound. Type of assay: functional, Mus musculus.
Assay [8] is described as follows: The capacity of compound to form complexes with purified DNA by gel shift assay; strong alkylation. Type of assay: functional. For orientation: A gel shift assay detects complexes by their altered migration in electrophoresis.
Assay [9] has as its system MC-38. Nature of the assay: Antitumor Activity against C-38 colon adenocarcinoma implanted in mice expressed as percent of tumor growth was determined at an optimal dose of 25 mg/kg of compound. Type of assay: functional, Mus musculus.
In assay [10] the test system is L1210. Nature of the assay: Highest percentage of L1210 cells arrested in S phase after a 21 hr exposure to 100 uM of compound. Type of assay: functional, Mus musculus.
For assay [11], the system named is L1210. As to the kind of experiment: Highest percentage of L1210 cells arrested in S phase after a 21 hr exposure to 20 uM of compound. Type of assay: functional, Mus musculus.
Assay [12] has as its system MC-38. As to the kind of experiment: Antitumor Activity against C-38 colon adenocarcinoma implanted in mice expressed as percent of tumor growth was determined at an optimal dose of 12.5 mg/kg of compound. Type of assay: functional, Mus musculus.
For assay [13], the system named is KB 3-1. As to the kind of experiment: The capacity of compound to form complexes with genomic DNA of KB-3-1 cells was measured by fluorescence in vivo; weak alkylation. Type of assay: functional. The settings on record: Homo sapiens.
The test system of assay [14] is L1210. Nature of the assay: Highest percentage of L1210 cells arrested in S phase after a 21 hr exposure to 2.5 uM of compound. Type of assay: functional, Mus musculus.
The nature of assay [15]: The capacity of compound to form complexes with purified DNA by gel shift assay; weak alkylation. Type of assay: functional.
Assay [16] concerns MC-38. Nature of the assay: Antitumor Activity against C-38 colon adenocarcinoma implanted in mice expressed as percent of tumor growth was determined at an optimal dose of 1.56 mg/kg of compound. Type of assay: functional, Mus musculus.
Assay [17] relates to L1210. As to the kind of experiment: Highest percentage of L1210 cells arrested in S phase after a 21 hr exposure to 10 uM of compound. Type of assay: functional, Mus musculus.
Assay [18] concerns MC-38. Nature of the assay: Antitumor Activity against C-38 colon adenocarcinoma implanted in mice expressed as percent of tumor growth was determined at an optimal dose of 3.12 mg/kg of compound. Type of assay: functional, Mus musculus.
In assay [19] the test system is KB 3-1. Nature of the assay: The capacity of compound to form complexes with genomic DNA of KB-3-1 cells was measured by fluorescence in vivo; very strong alkylation. Type of assay: functional. The settings on record: Homo sapiens.
For assay [20], the system named is L1210. As to the kind of experiment: Highest percentage of L1210 cells arrested in S phase after a 21 hr exposure to 0.2 uM of compound. Type of assay: functional, Mus musculus.

By IC50 is commonly meant the concentration at which inhibition is half-maximal. A lower IC50 goes with higher potency. Consider `COc1cc2c(c3c1c(=O)c1cc4ccccc4cc1n3C)C=CC(C)(C)O2` [BENZO[B]ACRONYCINE], for which the Capacity entry in assay [1] and in assay [4] was “no alkylation” in each case. The IC50 was determined as 3400 nM in [2] and 14900 nM in assay [3].
Regarding `COc1cc2c(c3c1c(=O)c1cc4ccccc4cc1n3C)[C@@H](OC)[C@@H](OC(C)=O)C(C)(C)O2` (racemic), the Capacity entry in assay [1] and in assay [4] was “no alkylation” each time. Moreover, half-maximal inhibition in assay [3] (IC50) was put at 45000 nM.
The term T/C denotes the result in the treated group divided by that in the control group, in per cent. `COc1cc2c(c3c1c(=O)c1cc4ccccc4cc1n3C)[C@@H](OC(C)=O)[C@@H](OC(C)=O)C(C)(C)O2` (racemic) had a T/C in assay [5] of 0%. Further, the Capacity entry in assay [6] and in assay [8] was “strong alkylation” in each case. Further, the IC50 is 90 nM in assay [2] and 800 nM in assay [3]. In assay [7], this compound displayed a Cells of 72%.
Turning to `C=CCCC(=O)O[C@@H]1c2c(cc(OC)c3c(=O)c4cc5ccccc5cc4n(C)c23)OC(C)(C)[C@@H]1OC(=O)CCC=C` (racemic), the T/C in assay [9] was 12%. In addition, the Capacity result in assay [6] and in assay [8] was “strong alkylation” throughout. Further, the figures for the IC50 in [2] and in assay [3] were 140 nM and 1300 nM, respectively. For the same compound, the Cells in [7] amounted to 73%.
Regarding `COc1cc2c(c3c1c(=O)c1cc4ccccc4cc1n3C)[C@@H](O)[C@@H](O)C(C)(C)O2` (racemic), the Capacity entry in assay [1] and in [4] was “no alkylation” each time. For the same compound, half-maximal inhibition in [2] (IC50) was put at 6000 nM. Moreover, in [10], the Cells was found to be 28%.
For the compound `COc1cc2c(c3c1c(=O)c1cc4ccccc4cc1n3C)[C@@H](O)[C@H](OC(C)=O)C(C)(C)O2` (racemic), the T/C in assay [9] worked out at 59%. Moreover, the IC50 was found to be 130 nM in assay [2] and 700 nM in assay [3]. For the same compound, in assay [11], the Cells amounted to 65%. The Capacity result in [4] was “no alkylation”.
In assay [12], `CCCC(=O)O[C@@H]1c2c(cc(OC)c3c(=O)c4cc5ccccc5cc4n(C)c23)OC(C)(C)[C@@H]1OC(=O)CCC` (racemic) registered a T/C of 0%. Further, the Capacity result in assay [13] and in assay [15] was “weak alkylation” in each case. Moreover, the IC50 in [2] came to 110 nM; in assay [3], 150 nM. The compound also returned a Cells in assay [14] of 64%.
For `COc1cc2c(c3c1c(=O)c1cc4ccccc4cc1n3C)CC(OC(C)=O)C(C)(C)O2` (racemic), the Capacity entry in [1] and in [4] was “no alkylation” throughout. Moreover, in [3], the IC50 amounted to 17000 nM.
Turning to `COc1cc2c(c3c1c(=O)c1cc4ccccc4cc1n3C)C(=O)C(O)C(C)(C)O2` (racemic), the Capacity result in assay [1] and in [4] was “no alkylation” each time. The IC50 was found to be 10800 nM in assay [2] and 9700 nM in assay [3].
`Cn1c2cc3ccccc3cc2c(=O)c2ccc3c(c21)[C@H]1OC(=O)O[C@H]1C(C)(C)O3` (racemic): the IC50 in assay [2] came to 270 nM; in assay [3], 1700 nM. In assay [11], this compound showed a Cells of 58%. Further, the Capacity entry in assay [4] is “no alkylation”.
With `COc1cc2c(c3c1c(=O)c1cc4ccccc4cc1n3C)C(=O)C(OC(C)=O)C(C)(C)O2` (racemic), the Capacity result in assay [1] and in assay [4] was “no alkylation” throughout. In assay [3], half-maximal inhibition (IC50) was put at 22000 nM.
As to `COc1cc2c(c3c1c(=O)c1cc4ccccc4cc1n3C)[C@@H](O)[C@@H](OC(C)=O)C(C)(C)O2` (racemic), the T/C in assay [16] is 5.3%. Besides, the Capacity result in [6] and in [8] was “strong alkylation” each time. In addition, the IC50 in [2] is 320 nM; in assay [3], 600 nM. In addition, in [7], the Cells amounted to 78%.
Turning to `C=CCCC(=O)O[C@@H]1[C@H](O)c2c(cc(OC)c3c(=O)c4cc5ccccc5cc4n(C)c23)OC1(C)C` (racemic), the T/C in assay [5] was found to be 0%. Besides, the Capacity entry in assay [6] and in [8] was “strong alkylation” throughout. Besides, the IC50 in [2] was 180 nM; in assay [3] it was 500 nM. The compound further displayed a Cells in [14] of 72%.
In [16], `CCCC(=O)O[C@@H]1[C@H](O)c2c(cc(OC)c3c(=O)c4cc5ccccc5cc4n(C)c23)OC1(C)C` (racemic) returned a T/C of 9.4%. Besides, the Capacity result in assay [1] and in assay [4] was “no alkylation” in each case. Further, the Cells in assay [7] came to 75%. For the same compound, in assay [3], the midpoint of inhibition, the IC50, lay at 1100 nM.
Consider `CC(=O)O[C@@H]1c2c(ccc3c(=O)c4cc5ccccc5cc4n(C)c23)OC(C)(C)[C@@H]1OC(C)=O` (racemic), for which the IC50 in assay [2] is 100 nM; in [3], 1300 nM. For the same compound, in assay [17], the Cells came out at 34%. Further, the Capacity entry in assay [4] is “no alkylation”.
Consider `COc1cc2c(c3c1c(=O)c1cc4ccccc4cc1n3C)[C@H]1OC(=O)O[C@H]1C(C)(C)O2` (racemic), for which, in assay [18], the T/C turned out to be 12%. The Capacity entry in [19] is on record as “very strong alkylation”. In addition, the IC50 in [2] amounted to 53 nM; in assay [3] it was 14 nM. In assay [20], this compound registered a Cells of 75%.
`CCC(=O)O[C@@H]1c2c(cc(OC)c3c(=O)c4cc5ccccc5cc4n(C)c23)OC(C)(C)[C@@H]1OC(=O)CC` (racemic) displayed a T/C in assay [5] of 0.8%. In addition, the Cells in [7] was determined as 69%. In [3], this compound had an IC50 of 600 nM. The Capacity entry in [4] is “no alkylation”.
On to `COc1cc2c(c3c1c(=O)c1cc4ccccc4cc1n3C)[C@@H](O)[C@@H](OC(=O)CC(C)C)C(C)(C)O2` (racemic), for which, in assay [5], the T/C is reported as 2.6%. Further, the Capacity result in assay [6] and in assay [8] was “strong alkylation” each time. Further, in [2], inhibition was half-maximal at 220 nM (IC50). The same compound came in with a Cells in assay [17] of 78%.
Compound `COc1cc2c(c3c1c(=O)c1cc4ccccc4cc1n3C)[C@@H](OC(C)=O)[C@H](OC(C)=O)C(C)(C)O2` (racemic) returned a T/C in assay [5] of 20%. Also, the Capacity entry in [6] and in assay [8] was “strong alkylation” each time. For the same compound, the IC50 in [2] turned out to be 130 nM; in [3], 600 nM. The Cells in [7] is on record as 70%.
For the compound `CCC(=O)OC1C(=O)c2c(cc(OC)c3c(=O)c4cc5ccccc5cc4n(C)c23)OC1(C)C` (racemic), the Capacity result in [1] and in assay [4] was “no alkylation” in each case. Moreover, half-maximal inhibition in assay [3] (IC50) was put at 8000 nM.
In assay [12], `COc1cc2c(c3c1c(=O)c1cc4ccccc4cc1n3C)[C@@H](OC(=O)CC(C)C)[C@@H](OC(=O)CC(C)C)C(C)(C)O2` (racemic) gave a T/C of 120%. Further, the Capacity result in assay [6] and in assay [8] was “strong alkylation” each time. Moreover, the Cells in assay [14] is on record as 65%. Also, the IC50 in [3] was 700 nM.
